ChEMBL document CHEMBL1649401, “Synthesis and biophysical evaluation of arylhydrazono-1H-2-indolinones as β-amyloid aggregation inhibitors” (Eur J Med Chem, 2011)
Active and inactive are the calls of the source. No cut-off for these calls is given here.

What was measured:
[1] = Inhibition of amyloid beta (1 to 40) aggregation at 100 uM after 2 hrs by thioflavin T based fluorometric assay
Procedure, shortened: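 Aβ1-40 (HFIP-treated, lyophilized) at 30 μM in PBS (0.01 M, NaCl 0.1 M, pH 7.4) containing 2% HFIP and 10% DMSO. Incubated with inhibitor in triplicate, 2 h at 25 °C. Sample mixed with 25 μM ThT in 0.025 M phosphate pH 6.0, read at ex 440/em 485 nm. % inhibition = 100 − [(Fi − Fb)/F0]×100. Screen at 100 μM.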

[2] = Inhibition of amyloid beta (1 to 40) aggregation after 2 hrs by thioflavin T based fluorometric assay
[3] = Inhibition of amyloid beta (1 to 40) aggregation assessed as reduction of exponential phase of thioflavin T fluorescence curve at 100 uM after 3 to 4 days
Procedure, shortened: (§1)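 Aβ1-40 (50 μM) incubated alone or with compound in 0.217 M phosphate pH 8.0, 10% ethanol, 37 °C. Aliquots taken at time points over several days and analyzed by ThT fluorescence. Values expressed as percentage of the plateau fluorescence of free aggregation.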

[4] = Inhibition of amyloid beta (1 to 40) aggregation assessed as reduction of exponential phase of thioflavin T fluorescence curve at 25 uM after 3 to 4 days; procedure, shortened: as §1
[5] = Inhibition of amyloid beta (1 to 40) aggregation assessed as formation of long and curly fibrils at 5 uM after 7 days by transmission electron microscopic analysis
[6] = Inhibition of amyloid beta (1 to 40) aggregation assessed as inhibition of extended fibrils formation at 5 uM after 7 days by transmission electron microscopic analysis
[7] = Inhibition of amyloid beta (1 to 40) aggregation assessed as effect on extension of beta-sheet content at 5 uM up to 8 days by CD spectroscopy assay
Procedure, shortened: (§2)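 Samples as for TEM: 50 μM Aβ1-40, 0.217 M phosphate pH 8.0, 10% ethanol, 37 °C incubation, aliquots removed over time. Spectra 195–250 nm, 0.1 cm cell, room temperature, 0.1 nm steps, 4 nm bandwidth. Buffer/ethanol (± compound) blank subtracted. Absolute 215 nm ellipticity plotted vs incubation time.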

[8] = Solubility of the compound in aqueous buffer; format: physicochemical
[9] = Inhibition of amyloid beta (1 to 40) aggregation assessed as reduction of autocorrelation function particles size at 5 uM after 3 days by dynamic light-scattering analysis
Procedure, shortened: (§3)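 Dynamic light scattering at a 173° backscatter angle with a 633 nm laser, cell held at 37 °C. z-averaged hydrodynamic diameter obtained by second-order cumulant analysis and the Stokes–Einstein equation.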

[10] = Inhibition of amyloid beta (1 to 40) aggregation assessed as effect on extension of beta-sheet content at 5 uM after 2 days by CD spectroscopy assay; procedure, shortened: as §2
[11] = Inhibition of amyloid beta (1 to 40) aggregation assessed as reduction of exponential phase of thioflavin T fluorescence curve at 5 uM after 3 to 4 days; procedure, shortened: as §1
[12] = Inhibition of amyloid beta (1 to 40) aggregation assessed as loss of stable random coil arrangement of peptide up to 100 uM after up to 8 days by CD spectroscopy assay; procedure, shortened: as §2
[13] = Inhibition of amyloid beta (1 to 40) aggregation assessed as delay in formation of fibrils at 5 uM after 12 hrs by dynamic light-scattering analysis; procedure, shortened: as §3
[14] = Inhibition of amyloid beta (1 to 40) aggregation assessed as loss of beta-sheet structure up to 100 uM after up to 8 days by CD spectroscopy assay; procedure, shortened: as §2

Structure (SMILES) | inhibition [1] | IC50 [2] | further results
COc1ccc2c(c1)/C(=N/Nc1cccc(Cl)c1)C(=O)N2 | 72% |  | 
COc1ccc2c(c1)/C(=N/Nc1cccc(C(C)(C)C)c1)C(=O)N2 | 56% |  | 
COc1ccc(N/N=C2\C(=O)Nc3cc(OC)c(OC)cc32)cc1 |  | 22 µM | 
COc1ccc2c(c1)/C(=N/Nc1ccc(C(C)C)cc1)C(=O)N2 |  | 0.4 µM | 
COc1ccc2c(c1)/C(=N/Nc1cccc(OCc3ccccc3)c1)C(=O)N2 | 44% |  | 
COc1ccc2c(c1)NC(=O)/C2=N\Nc1ccc(C(C)C)cc1 |  | 7.1 µM | 
COc1cc2c(cc1OC)/C(=N/Nc1ccc(Cl)cc1)C(=O)N2 | 71% |  | 
O=C1Nc2ccccc2/C1=N/Nc1ccccc1Cl | 44% |  | 
Oc1[nH]c2ccccc2c1/N=N/c1ccccc1 | 61% |  | 
COc1ccc2c(c1)/C(=N/Nc1ccc(C)cc1)C(=O)N2 | 29% |  | 
COc1ccc2c(c1)NC(=O)/C2=N\Nc1ccccc1 |  | 5.8 µM | 
COc1ccc(N/N=C2\C(=O)Nc3ccc(OC)cc32)cc1 |  | 3.7 µM | 
COc1ccc2[nH]c(O)c(/N=N/c3ccccc3)c2c1 | 52% |  | 
COc1ccc2c(c1)/C(=N/Nc1ccc(Cl)cc1)C(=O)N2 | 43% |  | 
COc1cc2c(cc1OC)/C(=N/Nc1ccccc1Cl)C(=O)N2 | 68% |  | 
CC(C)c1ccc(N/N=C2\C(=O)Nc3cc(O)ccc32)cc1 |  | 6 µM | 
O=C1Nc2cc(O)c(O)cc2/C1=N/Nc1ccc(Cl)cc1 |  | 17 µM | 
O=C1Nc2ccccc2/C1=N/Nc1cccc(F)c1 | 52% |  | 
O=C1Nc2ccc(Br)cc2/C1=N/Nc1ccc(Cl)cc1 | 63% |  | 
COc1ccc2c(c1)/C(=N/Nc1ccc(C(C)(C)C)cc1)C(=O)N2 |  | 15 µM | 
O=C1Nc2ccccc2/C1=N/Nc1cccc([N+](=O)[O-])c1 | 29% |  | 
O=C1Nc2ccccc2/C1=N/Nc1cccc(Cl)c1 | 39% |  | 

Structure (SMILES) | inhibition [1] | IC50 [2] | further results
COc1ccc(N/N=C2\C(=O)Nc3ccccc32)cc1 |  | 13 µM | 
CC(C)c1ccc(N/N=C2\C(=O)Nc3ccc(O)cc32)cc1 |  | 21 µM | 
COc1cc2c(cc1OC)/C(=N/Nc1cccc(Cl)c1)C(=O)N2 |  | 17 µM | 
COc1cc2c(cc1OC)/C(=N/Nc1ccc(C(C)C)cc1)C(=O)N2 |  | 4.4 µM | 
O=C1Nc2cc(O)c(O)cc2/C1=N/Nc1ccccc1 |  | 4.3 µM | 
CC(C)c1ccc(N/N=C2\C(=O)Nc3ccccc32)cc1 | 64% |  | 
CC(C)c1ccc(N/N=C2\C(=O)Nc3cc(O)c(O)cc32)cc1 |  | 1.6 µM | 
O=C1Nc2cc(O)c(O)cc2/C1=N/Nc1ccc(O)cc1 |  | 24 µM | 
O=C1Nc2ccccc2/C1=N/Nc1ccc(OC(F)(F)F)cc1 | 57% |  | 
COc1cc2c(cc1OC)/C(=N/Nc1ccccc1)C(=O)N2 | 68% |  | 
O=C1Nc2ccccc2/C1=N/Nc1ccc(Cl)cc1 | 24% |  | 
O=C1Nc2cc(Cl)c(F)cc2/C1=N/Nc1ccc(Cl)cc1 | 28% |  | 
O=C1Nc2cc(O)ccc2/C1=N/Nc1ccccc1 |  | 22 µM | 
O=C1Nc2ccc([N+](=O)[O-])cc2/C1=N/Nc1ccccc1 | 0% |  | 
O=C1Nc2cc(O)c(O)cc2/C1=N/Nc1ccccc1Cl |  | 11 µM | 
COc1ccc2c(c1)/C(=N/Nc1ccc(OCc3ccccc3)cc1)C(=O)N2 | 20% |  | 
O=C1Nc2ccc(O)cc2/C1=N/Nc1ccccc1 | 62% |  | 
O=C1Nc2cc(O)c(O)cc2/C1=N/Nc1cccc(Cl)c1 |  | 1.1 µM | inhibition [3]: Active; inhibition [4]: Active; inhibition [5]: Active; inhibition [6]: Active; inhibition [7]: Active; solubility [8]: soluble; inhibition [9]: inactive; inhibition [10]: inactive; inhibition [11]: Active; inhibition [12]: Active; inhibition [13]: Active; inhibition [14]: Active
O=C1Nc2ccc(O)cc2/C1=N/Nc1cccc(Cl)c1 |  | 18 µM | 
O=C1Nc2ccc(O)cc2/C1=N/Nc1ccc(O)cc1 | 61% |  | 
O=C1Nc2ccc([N+](=O)[O-])cc2/C1=N/Nc1ccc(Cl)cc1 | 12% |  | 
O=C1Nc2ccccc2/C1=N/Nc1ccc(O)cc1 |  | 9.3 µM | 
